Experimental data as given in ChEMBL document CHEMBL4196066, “Design and synthesis of furyl/thineyl pyrroloquinolones based on natural alkaloid perlolyrine, lead to the discovery of potent and selective PDE5 inhibitors” (Eur J Med Chem, 2018).

How the values were obtained:
[1] = AUC (0 to 24 hrs) in Wistar rat at 2 mg/kg, iv; format: ADME, organism-based; design: time < 24 hr, dose 2 mg/kg, route intravenous; settings: in vivo
[2] = target: Dual specificity calcium/calmodulin-dependent 3',5'-cyclic nucleotide phosphodiesterase 1A (Homo sapiens) (UniProt P54750); test: Inhibition of N-terminal GST-tagged full length recombinant human PDE1A expressed in Baculovirus infected Sf9 insect cells at 8 uM using FAM-cAMP as substrate after 1 hr by fluorescence polarization assay relative to control
[3] = Tmax in Wistar rat at 2 mg/kg, iv; format: ADME, organism-based; settings: in vivo
[4] = target: Dual 3',5'-cyclic-AMP and -GMP phosphodiesterase 11A (Homo sapiens, UniProt Q9HCR9); test: Inhibition of N-terminal GST-tagged full length recombinant human PDE11A expressed in Baculovirus infected Sf9 insect cells using FAM-cAMP as substrate after 1 hr by fluorescence polarization assay
Rattus norvegicus [5] = test: (§1) AUC (0 to infinity) in Wistar rat at 15 mg/kg, po; format: ADME, organism-based; design: dose 15 mg/kg, route oral, time infinity; settings: in vivo
Outline: (§2)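 Male Wistar rats (228−249 g) fasted 12 h, dosed orally in 0.5% methylcellulose. Blood drawn at 0, 0.5, 1, 1.5, 2, 4, 6, 12 and 24 h; plasma separated by centrifugation at 4 °C, stored at −80 °C, drug measured by LC–MS/MS, and PK parameters computed from the concentration–time data.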

[6] = AUC (0 to infinity) in Wistar rat at 2 mg/kg, iv; format: ADME, organism-based; design: dose 2 mg/kg, route intravenous, time infinity; settings: in vivo
Thoracic aorta = test: Vasorelaxant activity in norepinephrine-pretreated New Zealand rabbit thoracic aorta assessed as increase in aortic relaxation at 1 uM measured after 15 mins relative to control; format: functional, Oryctolagus cuniculus; design: scale not given: the % may be the effect or the level left
Outline: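 Thoracic aortic rings from New Zealand white rabbits were held in Krebs buffer at 2 g resting tension (0%) and equilibrated 2 h. Rings were contracted to maximum with 1 µM norepinephrine (100%). Compounds were added cumulatively at 15 min intervals, with tension recorded 15 min after each dose. Relaxation % = (max − recorded)/(max − 2 g) × 100; n = 1–2 rings.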

Homo sapiens [7] = species: Homo sapiens; test: Selectivity ratio of IC50 for N-terminal GST-tagged full length recombinant human PDE6C to IC50 for N-terminal GST-tagged full length recombinant human PDE5A1 catalytic domain
[8] = MRT in Wistar rat at 15 mg/kg, po; format: ADME, organism-based; settings: in vivo
[9] = target: cGMP-dependent 3',5'-cyclic phosphodiesterase (Homo sapiens) (UniProt O00408); test: Inhibition of N-terminal FLAG-tagged human PDE2A1 (2 to 941 residues) expressed in Baculovirus infected Sf9 insect cells at 8 uM using FAM-cAMP as substrate after 1 hr by fluorescence polarization assay relative to control
[10] = target: Cone cGMP-specific 3',5'-cyclic phosphodiesterase subunit alpha' (Homo sapiens, UniProt P51160); test: Inhibition of N-terminal GST-tagged full length recombinant human PDE6C expressed in Baculovirus infected Sf9 insect cells using […] as substrate after 1 hr by fluorescence polarization assay
[11] = Half life in Wistar rat at 15 mg/kg, po; format: ADME, organism-based; settings: in vivo
[12] = Cmax in Wistar rat at 15 mg/kg, po; format: ADME, organism-based; design: dose 15 mg/kg, route oral; settings: in vivo
Homo sapiens [13] = species: Homo sapiens; test: Selectivity ratio of IC50 for N-terminal GST-tagged recombinant human PDE3B (592 end residues) to IC50 for N-terminal GST-tagged full length recombinant human PDE5A1 catalytic domain
[14] = MRT in Wistar rat at 2 mg/kg, iv; format: ADME, organism-based; settings: in vivo
[15] = Volume of distribution at steady state in Wistar rat at 2 mg/kg, iv; format: ADME, organism-based; settings: in vivo, read-out: Vdss
Rattus norvegicus [16] = test: Volume of distribution at steady state in Wistar rat at 15 mg/kg, po; format: ADME, organism-based; settings: in vivo
Homo sapiens [17] = species: Homo sapiens; test: Selectivity ratio of IC50 for N-terminal FLAG-tagged human PDE2A1 (2 to 941 residues) to IC50 for N-terminal GST-tagged full length recombinant human PDE5A1 catalytic domain
Homo sapiens [18] = species: Homo sapiens; test: Selectivity ratio of IC50 for N-terminal GST-tagged full length recombinant human PDE11A to IC50 for N-terminal GST-tagged full length recombinant human PDE5A1 catalytic domain
[19] = Tmax in Wistar rat at 15 mg/kg, po; format: ADME, organism-based; settings: in vivo
Homo sapiens [20] = species: Homo sapiens; test: Selectivity ratio of IC50 for N-terminal GST-tagged full length recombinant human PDE4A1A to IC50 for N-terminal GST-tagged full length recombinant human PDE5A1 catalytic domain
[21] = AUC (0 to 24 hrs) in Wistar rat at 15 mg/kg, po; format: ADME, organism-based; design: time < 24 hr, dose 15 mg/kg, route oral; settings: in vivo; outline: as §2
[22] = target: cGMP-inhibited 3',5'-cyclic phosphodiesterase 3B (Homo sapiens) (UniProt Q13370); test: Inhibition of N-terminal GST-tagged recombinant human PDE3B (592 end residues) expressed in Baculovirus infected Sf9 insect cells at 8 uM using FAM-cAMP as substrate after 1 hr by fluorescence polarization assay relative to control
[23] = target: 3',5'-cyclic-AMP phosphodiesterase 4A (Homo sapiens) (UniProt P27815); test: Inhibition of N-terminal GST-tagged full length recombinant human PDE4A1A expressed in Baculovirus infected Sf9 insect cells at 1.5 uM using FAM-cAMP as substrate after 1 hr by fluorescence polarization assay relative to control
Oryctolagus cuniculus = test: Vasorelaxant activity in iv dosed New Zealand rabbit assessed as induction of ICP change in response to electrically pelvic nerve stimulation administered as bolus dose; format: functional
[24] = target: cGMP-specific 3',5'-cyclic phosphodiesterase (Homo sapiens, UniProt O76074); test: Inhibition of N-terminal GST-tagged full length recombinant human PDE5A1 catalytic domain expressed in Baculovirus infected Sf9 insect cells using FAM-cGMP as substrate after 1 hr by fluorescence polarization assay
[25] = Clearance in Wistar rat at 2 mg/kg, iv; format: ADME, organism-based; settings: in vivo
[26] = Cmax in Wistar rat at 2 mg/kg, iv; format: ADME, organism-based; design: dose 2 mg/kg, route intravenous; settings: in vivo
[27] = Half life in Wistar rat at 2 mg/kg, iv; format: ADME, organism-based; settings: in vivo
[28] = Oral bioavailability in Wistar rat at 15 mg/kg; format: ADME, organism-based; settings: in vivo
[29] = target: cGMP-dependent 3',5'-cyclic phosphodiesterase (Homo sapiens) (UniProt O00408); test: Inhibition of N-terminal FLAG-tagged human PDE2A1 (2 to 941 residues) expressed in Baculovirus infected Sf9 insect cells at 250 uM using FAM-cAMP as substrate after 1 hr by fluorescence polarization assay relative to control
Homo sapiens [30] = species: Homo sapiens; test: Selectivity ratio of IC50 for N-terminal GST-tagged full length recombinant human PDE1A to IC50 for N-terminal GST-tagged full length recombinant human PDE5A1 catalytic domain
[31] = as §1; format: ADME, organism-based; design: dose 15 mg/kg, route oral, time infinity; settings: Wistar, in vivo; outline: as §2
[32] = target: 3',5'-cyclic-AMP phosphodiesterase 4A (Homo sapiens) (UniProt P27815); test: Inhibition of N-terminal GST-tagged full length recombinant human PDE4A1A expressed in Baculovirus infected Sf9 insect cells at 1 uM using FAM-cAMP as substrate after 1 hr by fluorescence polarization assay relative to control
[33] = Clearance in Wistar rat at 15 mg/kg, po; format: ADME, organism-based; settings: in vivo
[34] = target: cGMP-inhibited 3',5'-cyclic phosphodiesterase 3B (Homo sapiens) (UniProt Q13370); test: Inhibition of N-terminal GST-tagged recombinant human PDE3B (592 end residues) expressed in Baculovirus infected Sf9 insect cells at 6 uM using FAM-cAMP as substrate after 1 hr by fluorescence polarization assay relative to control
[35] = target: Dual specificity calcium/calmodulin-dependent 3',5'-cyclic nucleotide phosphodiesterase 1A (Homo sapiens) (UniProt P54750); test: Inhibition of N-terminal GST-tagged full length recombinant human PDE1A expressed in Baculovirus infected Sf9 insect cells at 6 uM using FAM-cAMP as substrate after 1 hr by fluorescence polarization assay relative to control
[36] = target: cGMP-dependent 3',5'-cyclic phosphodiesterase (Homo sapiens) (UniProt O00408); test: Inhibition of N-terminal FLAG-tagged human PDE2A1 (2 to 941 residues) expressed in Baculovirus infected Sf9 insect cells at 6 uM using FAM-cAMP as substrate after 1 hr by fluorescence polarization assay relative to control

Chain of cGMP-dependent 3',5'-cyclic phosphodiesterase (Homo sapiens) (O00408 whole entry, the tested form may be a part): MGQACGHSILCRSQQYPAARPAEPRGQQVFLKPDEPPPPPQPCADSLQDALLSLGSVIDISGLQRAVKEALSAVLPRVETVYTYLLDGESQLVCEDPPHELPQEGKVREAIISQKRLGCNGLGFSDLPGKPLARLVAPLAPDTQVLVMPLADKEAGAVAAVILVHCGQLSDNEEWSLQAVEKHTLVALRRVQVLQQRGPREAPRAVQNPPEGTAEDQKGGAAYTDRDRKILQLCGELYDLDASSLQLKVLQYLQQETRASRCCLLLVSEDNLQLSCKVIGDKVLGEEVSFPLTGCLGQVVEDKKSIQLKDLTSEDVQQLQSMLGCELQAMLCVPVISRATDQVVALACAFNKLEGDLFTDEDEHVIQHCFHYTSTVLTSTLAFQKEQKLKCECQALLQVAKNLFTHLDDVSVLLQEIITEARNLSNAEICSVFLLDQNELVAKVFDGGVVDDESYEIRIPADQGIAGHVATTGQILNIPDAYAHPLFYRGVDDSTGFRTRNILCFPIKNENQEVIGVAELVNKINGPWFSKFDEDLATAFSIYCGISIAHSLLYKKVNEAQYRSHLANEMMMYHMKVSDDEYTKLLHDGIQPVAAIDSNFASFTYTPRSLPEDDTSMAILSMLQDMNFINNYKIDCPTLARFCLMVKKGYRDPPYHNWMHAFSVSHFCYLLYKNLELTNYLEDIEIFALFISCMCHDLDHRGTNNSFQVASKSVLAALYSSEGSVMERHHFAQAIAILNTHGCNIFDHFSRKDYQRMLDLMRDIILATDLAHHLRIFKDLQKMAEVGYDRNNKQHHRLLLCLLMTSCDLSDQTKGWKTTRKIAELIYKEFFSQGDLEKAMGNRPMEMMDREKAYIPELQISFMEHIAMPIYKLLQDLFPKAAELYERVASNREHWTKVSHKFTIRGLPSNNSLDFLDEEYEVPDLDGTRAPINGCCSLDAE
Chain of cGMP-inhibited 3',5'-cyclic phosphodiesterase 3B (Homo sapiens) (Q13370 whole entry, looked up): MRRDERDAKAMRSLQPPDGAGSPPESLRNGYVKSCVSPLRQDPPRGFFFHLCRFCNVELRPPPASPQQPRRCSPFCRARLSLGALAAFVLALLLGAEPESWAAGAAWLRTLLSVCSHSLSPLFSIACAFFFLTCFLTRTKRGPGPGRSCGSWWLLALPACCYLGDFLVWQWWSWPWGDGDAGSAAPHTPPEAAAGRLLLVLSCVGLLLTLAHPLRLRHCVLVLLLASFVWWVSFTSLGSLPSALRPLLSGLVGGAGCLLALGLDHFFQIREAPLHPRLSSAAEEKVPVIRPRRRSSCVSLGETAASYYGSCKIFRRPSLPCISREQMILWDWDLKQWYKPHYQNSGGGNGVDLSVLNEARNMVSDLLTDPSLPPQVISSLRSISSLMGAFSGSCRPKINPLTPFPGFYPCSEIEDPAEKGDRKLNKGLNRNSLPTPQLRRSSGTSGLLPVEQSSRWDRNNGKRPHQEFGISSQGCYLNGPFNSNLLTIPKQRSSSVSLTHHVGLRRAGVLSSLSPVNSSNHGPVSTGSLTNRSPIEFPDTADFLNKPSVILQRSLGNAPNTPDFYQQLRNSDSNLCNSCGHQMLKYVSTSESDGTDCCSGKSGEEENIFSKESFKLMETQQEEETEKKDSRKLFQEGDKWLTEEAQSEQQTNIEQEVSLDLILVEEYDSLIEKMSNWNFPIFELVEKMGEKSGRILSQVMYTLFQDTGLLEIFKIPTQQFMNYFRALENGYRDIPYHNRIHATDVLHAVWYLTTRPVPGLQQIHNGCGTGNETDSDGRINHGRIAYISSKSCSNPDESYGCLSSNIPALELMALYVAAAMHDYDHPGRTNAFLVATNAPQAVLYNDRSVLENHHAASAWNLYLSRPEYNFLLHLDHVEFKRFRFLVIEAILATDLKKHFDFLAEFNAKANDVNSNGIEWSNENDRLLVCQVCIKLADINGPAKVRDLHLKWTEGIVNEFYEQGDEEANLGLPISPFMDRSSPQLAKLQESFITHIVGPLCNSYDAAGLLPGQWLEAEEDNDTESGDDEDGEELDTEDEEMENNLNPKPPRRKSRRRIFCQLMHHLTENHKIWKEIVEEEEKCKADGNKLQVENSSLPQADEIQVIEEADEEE
Chain of Dual 3',5'-cyclic-AMP and -GMP phosphodiesterase 11A (Q9HCR9 whole entry): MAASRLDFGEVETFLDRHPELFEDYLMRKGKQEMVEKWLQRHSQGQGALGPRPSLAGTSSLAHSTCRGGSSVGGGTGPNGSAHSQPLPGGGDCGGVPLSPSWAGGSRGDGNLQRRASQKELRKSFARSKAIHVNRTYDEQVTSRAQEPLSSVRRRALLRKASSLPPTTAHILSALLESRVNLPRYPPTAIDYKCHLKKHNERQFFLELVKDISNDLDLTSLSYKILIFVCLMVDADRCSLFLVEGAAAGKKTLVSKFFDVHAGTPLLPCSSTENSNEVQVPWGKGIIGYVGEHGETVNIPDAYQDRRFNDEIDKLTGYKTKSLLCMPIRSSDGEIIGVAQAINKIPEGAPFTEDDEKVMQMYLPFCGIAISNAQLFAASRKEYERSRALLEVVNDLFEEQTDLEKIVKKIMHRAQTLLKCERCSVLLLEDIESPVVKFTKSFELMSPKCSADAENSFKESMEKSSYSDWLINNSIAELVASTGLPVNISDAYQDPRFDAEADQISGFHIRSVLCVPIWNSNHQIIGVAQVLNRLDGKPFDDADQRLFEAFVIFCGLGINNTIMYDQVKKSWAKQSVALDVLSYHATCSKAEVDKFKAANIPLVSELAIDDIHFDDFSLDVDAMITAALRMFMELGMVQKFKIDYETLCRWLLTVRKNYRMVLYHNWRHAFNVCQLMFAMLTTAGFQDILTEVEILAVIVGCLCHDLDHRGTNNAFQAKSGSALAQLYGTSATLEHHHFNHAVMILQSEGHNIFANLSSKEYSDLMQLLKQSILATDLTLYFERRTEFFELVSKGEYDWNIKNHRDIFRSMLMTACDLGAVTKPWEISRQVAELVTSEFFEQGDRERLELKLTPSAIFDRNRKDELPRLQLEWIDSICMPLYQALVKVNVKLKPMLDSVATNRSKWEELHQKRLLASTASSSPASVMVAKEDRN
Chain of Cone cGMP-specific 3',5'-cyclic phosphodiesterase subunit alpha' (P51160 whole entry): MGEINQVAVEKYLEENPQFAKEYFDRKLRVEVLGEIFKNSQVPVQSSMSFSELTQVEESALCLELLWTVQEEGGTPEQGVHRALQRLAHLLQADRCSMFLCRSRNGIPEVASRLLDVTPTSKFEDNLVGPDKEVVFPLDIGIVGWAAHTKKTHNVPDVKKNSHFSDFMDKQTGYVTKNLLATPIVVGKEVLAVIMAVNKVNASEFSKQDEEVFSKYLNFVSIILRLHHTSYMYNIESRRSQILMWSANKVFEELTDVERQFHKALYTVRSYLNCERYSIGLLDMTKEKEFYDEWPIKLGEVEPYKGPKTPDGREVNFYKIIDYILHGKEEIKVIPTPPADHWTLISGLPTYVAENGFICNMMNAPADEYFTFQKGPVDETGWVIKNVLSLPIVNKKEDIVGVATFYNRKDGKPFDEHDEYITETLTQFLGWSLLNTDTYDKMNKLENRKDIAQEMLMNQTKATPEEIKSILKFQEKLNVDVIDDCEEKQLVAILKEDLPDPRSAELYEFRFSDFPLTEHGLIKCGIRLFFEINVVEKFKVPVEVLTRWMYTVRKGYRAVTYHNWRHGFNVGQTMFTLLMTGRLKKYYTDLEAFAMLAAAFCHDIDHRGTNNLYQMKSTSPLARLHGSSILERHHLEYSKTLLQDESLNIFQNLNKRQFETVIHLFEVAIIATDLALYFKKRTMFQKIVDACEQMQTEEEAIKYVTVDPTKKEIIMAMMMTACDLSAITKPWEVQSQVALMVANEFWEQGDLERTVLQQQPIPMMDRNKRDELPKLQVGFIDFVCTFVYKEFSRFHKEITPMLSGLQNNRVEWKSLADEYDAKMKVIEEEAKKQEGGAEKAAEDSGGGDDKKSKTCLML
Chain of Dual specificity calcium/calmodulin-dependent 3',5'-cyclic nucleotide phosphodiesterase 1A (Homo sapiens) (P54750 whole entry, the tested form may be a part): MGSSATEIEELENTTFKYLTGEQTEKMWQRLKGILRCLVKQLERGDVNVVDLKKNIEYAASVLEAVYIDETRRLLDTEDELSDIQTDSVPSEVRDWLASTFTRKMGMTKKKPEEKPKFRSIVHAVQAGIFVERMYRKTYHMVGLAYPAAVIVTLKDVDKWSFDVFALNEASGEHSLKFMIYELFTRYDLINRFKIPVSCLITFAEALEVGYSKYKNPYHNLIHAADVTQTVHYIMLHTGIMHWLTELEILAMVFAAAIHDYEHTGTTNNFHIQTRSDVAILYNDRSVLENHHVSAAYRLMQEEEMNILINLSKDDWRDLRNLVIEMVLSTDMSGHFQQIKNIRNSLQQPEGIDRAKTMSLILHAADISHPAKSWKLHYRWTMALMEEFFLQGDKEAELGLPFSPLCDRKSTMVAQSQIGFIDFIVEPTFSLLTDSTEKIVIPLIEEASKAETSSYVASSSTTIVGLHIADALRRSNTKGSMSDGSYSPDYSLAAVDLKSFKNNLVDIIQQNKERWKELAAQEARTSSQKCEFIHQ

| SMILES | AUC(0-t) at 24 h [1] [µg·h/mL] | Tmax [3] [min] | IC50 [4] [nM] | AUC(0-inf) [6] [µg·h/mL] | Activity (Thoracic aorta) [%] | Ratio IC50 (Homo sapiens [7]) | MRT [8] [h] | IC50 [10] [nM] | half-life [11] [h] | Cmax [12] [µg/mL] | Ratio IC50 (Homo sapiens [13]) | MRT [14] [h] | Vd [15] [L/kg] | Vdss (Rattus norvegicus [16]) [L/kg] | Ratio IC50 (Homo sapiens [17]) | Ratio IC50 (Homo sapiens [18]) | Tmax [19] [h] | Ratio IC50 (Homo sapiens [20]) | AUC(0-t) at 24 h [21] [µg·h/mL] | ED50 (Oryctolagus cuniculus) [mg/kg] | also measured |
| --- | --- | --- | --- | --- | --- | --- | --- | --- | --- | --- | --- | --- | --- | --- | --- | --- | --- | --- | --- | --- | --- |
| CCc1ccc([C@@H]2c3[nH]c4ccccc4c(=O)c3CN2c2ncc(-c3ccccn3)cn2)s1 | 0.121 | 6 | 2.7 | 0.125 | >90 | 2.5 | 6.7 | 1.2 | 4.3 | 0.0275 | > 10000 | 2.9 | 72.7 | 181.3 | > 10000 | 5.2 | 2.8 | > 2500 | 0.225 | 0.0217 | inhibition [2]: 9.5%; AUC (Rattus norvegicus [5]): 0.2319 µg·h/mL; inhibition [9]: 39%; inhibition [22]: 7%; inhibition [23]: 10%; IC50 [24]: 0.52 nM; clearance [25]: 17.2 L/h/kg; Cmax [26]: 0.308 µg/mL; half-life [27]: 1.9 h; bioavailability [28]: 24.7%; inhibition [29]: 81%; Ratio IC50 (Homo sapiens [30]): > 10000 |
| CCc1ccc([C@@H]2c3[nH]c4ccccc4c(=O)c3CN2c2ncc(-c3ccccn3)cn2)o1 | 0.0679 | 6 | 5.1 | 0.0693 | >90 | 3.9 | 9.4 | 1.5 | 7.8 | 0.0469 | > 10000 | 3.1 | 124 | 420.9 | > 10000 | 13.1 | 1.3 | > 2500 | 0.312 | 0.0242 | AUC(0-inf) [31]: 0.345 µg·h/mL; inhibition [32]: 18%; CL/F [33]: 33 L/h/kg; inhibition [34]: 9.5%; inhibition [35]: 6%; IC50 [24]: 0.39 nM; clearance [25]: 32 L/h/kg; Cmax [26]: 0.0892 µg/mL; half-life [27]: 2.9 h; bioavailability [28]: 66.3%; inhibition [36]: 49%; Ratio IC50 (Homo sapiens [30]): > 10000 |
